Results published in BindingDB's records for doi:10.1021/jm990004i (Imperial College, 1999).

The compounds below were run against T1, Carboxypeptidase G2 (Pseudomonas aeruginosa (strain ATCC 15692 / DSM 22644 / CIP 104116 / JCM 14847 / LMG 12228 / 1C / PRS 101 / PAO1), UniProt Q9I056) (assay: Inhibitory activity against bacterial carboxypeptidase G2 by Dixon plot assay).
T1 sequence (Q9I056 whole entry): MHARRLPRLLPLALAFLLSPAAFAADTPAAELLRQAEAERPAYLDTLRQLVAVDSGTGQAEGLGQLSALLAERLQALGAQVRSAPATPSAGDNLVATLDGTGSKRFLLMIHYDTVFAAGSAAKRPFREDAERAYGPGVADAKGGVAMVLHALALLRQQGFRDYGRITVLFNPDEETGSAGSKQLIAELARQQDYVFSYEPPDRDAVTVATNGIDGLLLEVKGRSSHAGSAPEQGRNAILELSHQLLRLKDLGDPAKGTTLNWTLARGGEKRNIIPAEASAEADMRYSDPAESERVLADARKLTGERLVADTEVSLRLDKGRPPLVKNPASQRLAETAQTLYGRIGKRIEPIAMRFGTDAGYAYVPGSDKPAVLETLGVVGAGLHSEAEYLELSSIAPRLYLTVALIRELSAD
Procedure, shortened: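 Bacterial CPG2 (10 μL stock, 0.1 U) started with 990 μL methotrexate solutions at several concentrations plus inhibitor 0–3.0 μM, in 0.1 M Tris-HCl pH 7.3 with 0.1 mM ZnCl2, 37 °C. Initial rate of absorbance decrease at 320 nm (methotrexate ε 8300). Apparent Ki read from Dixon plot of 1/V against inhibitor concentration.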

| Ki [nM] | SMILES |
| --- | --- |
| 165000 | O=C(O)CCC(NC(=O)Sc1cc[n+]([O-])cc1)C(=O)O (stereo unspecified) [2-(1-Oxy-pyridin-4-ylsulfanylcarbonylamino)-pentanedioic acid] |
| 2500 | Nc1cccc(SC(=O)NC(CCC(=O)O)C(=O)O)c1 (stereo unspecified) [2-(3-Amino-phenylsulfanylcarbonylamino)-pentanedioic acid] |
| 1070 | COc1cccc(SC(=O)NC(CCC(=O)O)C(=O)O)c1 (stereo unspecified) [2-(3-Methoxy-phenylsulfanylcarbonylamino)-pentanedioic acid] |
| 5800 | Nc1ccc(SC(=O)NC(CCC(=O)O)C(=O)O)cc1 (stereo unspecified) [2-(4-Amino-phenylsulfanylcarbonylamino)-pentanedioic acid] |
| 1050 | Cc1ccc(SC(=O)NC(CCC(=O)O)C(=O)O)cc1 (stereo unspecified) [2-p-Tolylsulfanylcarbonylamino-pentanedioic acid] |
| 300 | COc1ccc(SC(=O)N[C@H](CCC(=O)O)C(=O)O)cc1 [(R)-2-(4-Methoxy-phenylsulfanylcarbonylamino)-pentanedioic acid] |
